Results pooled from the literature.
Compare with care: the assays were run in different laboratories.
Target: Serine/threonine-protein kinase TAO3 (TAOK3, Homo sapiens, UniProt Q9H2K8)
Sequence (Q9H2K8 1-898, as in one of the studies): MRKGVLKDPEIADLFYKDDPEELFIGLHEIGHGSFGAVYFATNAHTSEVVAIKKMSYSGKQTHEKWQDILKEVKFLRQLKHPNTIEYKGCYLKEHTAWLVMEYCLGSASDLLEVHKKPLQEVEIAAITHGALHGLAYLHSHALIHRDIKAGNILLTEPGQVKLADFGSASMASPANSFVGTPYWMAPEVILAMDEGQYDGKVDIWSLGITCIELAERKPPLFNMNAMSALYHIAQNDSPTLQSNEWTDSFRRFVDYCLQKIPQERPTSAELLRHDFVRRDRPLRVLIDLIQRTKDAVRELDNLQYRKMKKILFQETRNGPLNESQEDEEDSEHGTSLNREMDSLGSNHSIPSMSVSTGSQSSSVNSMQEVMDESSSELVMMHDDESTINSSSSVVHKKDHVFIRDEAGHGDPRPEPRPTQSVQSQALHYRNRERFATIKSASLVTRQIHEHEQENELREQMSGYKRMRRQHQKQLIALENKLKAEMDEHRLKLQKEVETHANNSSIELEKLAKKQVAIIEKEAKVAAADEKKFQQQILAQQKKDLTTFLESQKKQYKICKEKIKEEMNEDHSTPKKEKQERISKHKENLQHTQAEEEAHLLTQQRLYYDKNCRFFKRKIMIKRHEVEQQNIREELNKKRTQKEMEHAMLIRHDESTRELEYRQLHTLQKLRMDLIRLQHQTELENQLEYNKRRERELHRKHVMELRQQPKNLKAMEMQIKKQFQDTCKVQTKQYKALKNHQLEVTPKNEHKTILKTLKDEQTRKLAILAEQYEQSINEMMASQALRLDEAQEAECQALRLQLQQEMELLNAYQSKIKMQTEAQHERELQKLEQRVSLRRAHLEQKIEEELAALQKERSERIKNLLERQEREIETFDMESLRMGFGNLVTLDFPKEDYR

| Compound | effect on | action | technique | concentration | measurement | value |
| --- | --- | --- | --- | --- | --- | --- |
| O=C(Nc1ccc(Oc2ccc(F)cc2)cc1)N1CCc2ncccc2[C@H]1c1ccc(F)cc1 | cell-free assay | – | competition with immobilised ligand | 1 µM | remaining binding | 92% |
| Cc1sc(C(=O)NC2COC2)cc1-n1cc(NC(=O)Nc2c(F)cccc2Cl)cn1 | enzyme activity | inhibitor | – | 10 µM | remaining activity | 98% |
| COc1cc(-c2cc(-c3ccc(N4CCNCC4)cc3)cnc2C)cc(OC)c1OC | enzyme activity | inhibitor | – | 1 µM | inhibition | 3% |
| CCC(=N\O)/C(C)=C/c1ccc(F)cc1 | cell-free assay | – | competition with immobilised ligand | 1 µM | remaining binding | 86% |
| O=C1Nc2ccc(Cl)cc2C1=Cc1cc(Cl)c(O)c(Cl)c1 | cell-free assay | – | – | 0.5 µM | remaining signal | 50.6% |
| CCCOc1ccc(OC)c(F)c1C(=O)c1ccc(C(=O)N[C@@H]2CNC[C@H]2NC(=O)c2ccc3[nH]ncc3c2)cc1 | enzyme activity | inhibitor | – | 10 µM | remaining activity | 81% |
| COc1cc2c(Nc3ccc(Br)cc3F)ncnc2cc1OCC1CCN(C)CC1 | cell-free assay | – | – | 0.5 µM | remaining signal | 98.4% |
| Cc1ccc(Nc2nccc(N(C)c3ccc4c(C)n(C)nc4c3)n2)cc1S(N)(=O)=O | enzyme activity | inhibitor | – | 0.3 µM | inhibition | 60% |
| CN1CC(Oc2cnc(C#N)cc2-c2ccn3nc(NC(=O)C4CC4)cc3c2)C1 | enzyme activity | inhibitor | – | 1 µM | inhibition | -4% |
| Cc1nc(C2CCN(C(=O)c3ccc(OC(F)(F)F)cc3N)CC2)c2ncc(N3CCN(C)CC3)cc2n1 | cell-free assay | – | competition with immobilised ligand | 1 µM | remaining binding | 100% |
| CC(C)(C)c1nc2c(s1)c1nc(N)ncc1c1ccc(NS(=O)(=O)c3c(F)cccc3F)c(F)c12 | enzyme activity | inhibitor | radiometric | 1 µM | remaining activity | 87% |
| Cc1nccc(COC(=O)N2C[C@@H]3[C@@H](CNC(=O)c4ccc5[nH]nnc5c4)[C@@H]3C2)n1 | cell-free assay | – | competition with immobilised ligand | 1 µM | remaining binding | 83% |
| CNC(=O)c1cc(Oc2ccc(NC(=O)Nc3ccc(Cl)c(C(F)(F)F)c3)cc2)ccn1 | enzyme activity | inhibitor | – | 0.3 µM | inhibition | 77% |
| CCCCN(CCCC)C(=O)CN1C[C@H](c2cc(OC)c3c(c2)OCO3)[C@@H](C(=O)O)[C@@H]1CC(C)(C)CCC | cell-free assay | – | competition with immobilised ligand | 1 µM | remaining binding | 63.2% |
| Cc1ccc(C(=O)Nc2ccc(CN3CCN(C)CC3)c(C(F)(F)F)c2)cc1C#Cc1cnc2cccnn12 | enzyme activity | inhibitor | – | 23.5 nM | remaining activity | 28% |
| CC(C)(O)[C@H]1CC[C@H](Nc2ccc3ncc(-c4cccc(C(F)(F)F)c4)n3n2)CC1 | enzyme activity | inhibitor | – | 1 µM | remaining activity | 75.1% |
| COCCOc1nc(-c2ccc(Cl)nc2)nc2c1CN(C(=O)c1ncn3ccccc13)CC2 | cell-free assay | – | competition with immobilised ligand | 0.1 µM | remaining binding | 100% |
| COc1cc2c(N3CCN(C(=O)Nc4ccc(OC(C)C)cc4)CC3)ncnc2cc1OCCCN1CCCCC1 | cell-free assay | – | – | 0.5 µM | remaining signal | 96.8% |
| CN(C)c1nccc(-c2cnn3ncccc23)n1 | binding | – | – | 1 µM | remaining binding | 73% |
| O=C1NC(=O)c2cc(Nc3ccc(F)cc3)c(Nc3ccc(F)cc3)cc21 | cell-free assay | – | – | 0.5 µM | remaining signal | 89.9% |
| Cc1cc(NC(=O)c2cccc3cc(-c4cccc5[nH]nc(N)c45)ccc23)ccc1F | enzyme activity | inhibitor | – | 0.1 µM | activity vs control | 96% |
| CCN(CC)CCNC(=O)c1c(C)[nH]c(/C=C2\C(=O)Nc3ccc(F)cc32)c1C | cell-free assay | – | – | 0.5 µM | remaining signal | 82.9% |
| O=C(O)c1cc(-c2ccc(C3CCNCC3)cc2)c2ccc(-c3ccc(C(F)(F)F)cc3)cc2c1 | cell-free assay | – | competition with immobilised ligand | 1 µM | remaining binding | 100% |
